Entries after “also recorded” stand apart in the source; their conditions may differ.
B1: IST2^716: construct containing the first 716 amino acids of IST2 (protein)
chain: MSQTITSLDPNCVIVFNKTSSANEKSLNVEFKRLNIHSIIEPGHDLQTSYAFIRIHQDNAKPLFSFLQNLDFIESIIPYHDTELSDDLHKLISISKSKILEAPKQYELYNLSNLTNNPKQSLYFAFLQNYIKWLIPFSFFGLSIRFLSNFTYEFNSTYSLFAILWTLSFTAFWLYKYEPFWSDRLSKYSSFSTIEFLQDKQKAQKKASSVIMLKKCCFIPVALLFGAILLSFQLYCFALEIFIKQIYNGPMISILSFLPTILICTFTPVLTVIYNKYFVEPMTKWENHSSVVNAKKSKEAKNFVIIFLSSYVPLLITLFLYLPMGHLLTAEIRTKVFNAFSILARLPTHDSDFIIDTKRYEDQFFYFIVINQLIQFSMENFVPSLVSIAQQKINGPNPNFVKAESEIGKAQLSSSDMKIWSKVKSYQTDPWGATFDLDANFKKLLLQFGYLVMFSTIWPLAPFICLIVNLIVYQVDLRKAVLYSKPEYFPFPIYDKPSSVSNTQKLTVGLWNSVLVMFSILGCVITATLTYMYQSCNIPGVGAHTSIHTNKAWYLANPINHSWINIVLYAVFIEHVSVAIFFLFSSILKSSHDDVANGIVPKHVVNVQNPPKQEVFEKIPSPEFNSNNEKELVQRKGSANEKLHQELGEKQPASSANGYEAHAATHANNDPSSLSSASSPSLSSSSSSSKTGVVKAVDNDTAGSAGKKPLATESTE
modifications: left off: SBP, N-terminal, state not stated | myc, N-terminal, state not stated
B2: TMEM16A: murine TMEM16A, unable to scramble lipids (protein, UniProt Q8BHY3 1-960, looked up)
Anoctamin-1: MRVPEKYSTLPAEDRSVHIVNICAIEDLGYLPSEGTLLNSLSVDPDAECKYGLYFRDGKRKVDYILVYHHKRASGSRTLARRGLQNDMVLGTRSVRQDQPLPGKGSPVDAGSPEVPMDYHEDDKRFRREEYEGNLLEAGLELENDEDTKIHGVGFVKIHAPWHVLCREAEFLKLKMPTKKVYHISETRGLLKTINSVLQKITDPIQPKVAEHRPQTTKRLSYPFSREKQHLFDLTDRDSFFDSKTRSTIVYEILKRTTCTKAKYSMGITSLLANGVYSAAYPLHDGDYEGDNVEFNDRKLLYEEWASYGVFYKYQPIDLVRKYFGEKVGLYFAWLGAYTQMLIPASIVGVIVFLYGCATVDENIPSMEMCDQRYNITMCPLCDKTCSYWKMSSACATARASHLFDNPATVFFSVFMALWAATFMEHWKRKQMRLNYRWDLTGFEEEEEAVKDHPRAEYEARVLEKSLRKESRNKETDKVKLTWRDRFPAYFTNLVSIIFMIAVTFAIVLGVIIYRISTAAALAMNSSPSVRSNIRVTVTATAVIINLVVIILLDEVYGCIARWLTKIEVPKTEKSFEERLTFKAFLLKFVNSYTPIFYVAFFKGRFVGRPGDYVYIFRSFRMEECAPGGCLMELCIQLSIIMLGKQLIQNNLFEIGIPKMKKFIRYLKLRRQSPSDREEYVKRKQRYEVDFNLEPFAGLTPEYMEMIIQFGFVTLFVASFPLAPLFALLNNIIEIRLDAKKFVTELRRPVAIRAKDIGIWYNILRGVGKLAVIINAFVISFTSDFIPRLVYLYMYSQNGTMHGFVNHTLSSFNVSDFQNGTAPNDPLDLGYEVQICRYKDYREPPWSEHKYDISKDFWAVLAARLAFVIVFQNLVMFMSDFVDWVIPDIPKDISQQIHKEKVLMVELFMREEQGKQQLLDTWMEKEKPRDVPCNNHSPTTHPEAGDGSPVPSYEYHGDAL

How the values were obtained:
[1] = tested on: S. cerevisiae ist2;psd1-KO strain (AWY327); test: Yeast complementation; type: cell-based; conditions: 2% galactose, 30 °C, 3–4 days
[2] = Lipid-scrambling assay in liposomes; type: biochemical; conditions: absence and presence of 1 mM Ca^2+
Outline: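 GDN-purified membrane proteins reconstituted into destabilized liposomes (lipid stock 10 mg ml−1, three freeze–thaw cycles, stored −80 °C). Liposomes diluted to 20 µM final in 80 mM HEPES pH 7.5, 300 mM KCl, 2 mM EGTA in a quartz cuvette. NBD fluorescence recorded 60 s, 30 mM dithionite added to bleach outer-leaflet NBD, then recorded a further 6 min. Traces normalized to fluorescence just before dithionite.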

Molecule	Growth complementation (in words) [1]	Lipid scrambling activity (in words) [2]
C[N+](C)(C)CCO [choline, reference compound]	growth deficit can be alleviated	
B1	growth is not rescued	pronounced scrambling activity in the absence of Ca^2+, which was not further enhanced upon Ca^2+ addition; also recorded: Ca^2+-independent scrambling
B2		unable to scramble lipids; also recorded: Absence of lipid-scrambling activity

From article PMC12618243 (Nature Structural & Molecular Biology, 2025)
